Key:
C8166 [1] = assay: Concentration of compound that inhibits incorporation of radiolabeled amino acids by 50 %; type: functional; details: Homo sapiens, read-out: CD50 (the source's name)
In short: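 C8166 cells (2 × 10⁵) exposed to compound at various concentrations for 3 days, washed, then given ¹⁴C protein hydrolysate for a further 24 h. Cells harvested and washed, ¹⁴C incorporation counted by scintillation, radioactivity plotted against concentration; CD50 = concentration inhibiting label incorporation by 50%.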

C8166 [2] = assay: Antiviral activity against HIV-1 (RF strain) in C8166 cells; type: functional, cell-based; details: Homo sapiens
In short: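 HIV-1 RF strain in C8166 cells, 3-day incubation with compound at various concentrations (highest tested 100 μM). Virus in culture medium quantified by p24 antigen-capture ELISA (primary antiserum against p24, horseradish peroxidase detection), colour read spectrophotometrically and plotted against concentration; IC50 = concentration reducing virus levels by 50%.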

Structure (SMILES) | CC50 (C8166 [1]) [µM] | IC50 (C8166 [2]) [µM]
Cc1cn([C@@H]2O[C@H](CO)C=C2F)c(=O)[nH]c1=O | > 1000 | 100
Nc1ccn([C@@H]2O[C@H](CO)C[C@@H]2F)c(=O)n1 | 500 | 0.7
Nc1ccn([C@@H]2O[C@H](CO)C=C2F)c(=O)n1 | 30 | 10
O=c1ccn(C2OC(CO)C=C2F)c(=O)[nH]1 (configuration not stated) | – | > 100
Nc1ccn(C2OC(CO)CC2F)c(=O)n1 (configuration not stated) | – | > 100
O=c1ccn(C2OC(CO)C(F)C2F)c(=O)[nH]1 (configuration not stated) | – | > 100
Nc1nc(=O)n(C2OC(CO)CC2F)cc1F (configuration not stated) | – | > 100
O=c1ccn(C2OC(CO)CC2F)c(=O)[nH]1 (configuration not stated) | – | > 100
Nc1ccn(C2OC(CO)C(F)C2F)c(=O)n1 (configuration not stated) | > 100 | 10
Nc1ccn([C@H]2CC[C@@H](CO)O2)c(=O)n1 [ZALCITABINE] | 1000 | 0.125
Cc1cn([C@H]2C[C@H](N=[N+]=[N-])[C@@H](CO)O2)c(=O)[nH]c1=O [ZIDOVUDINE] | > 1000 | 0.0085

Reference: ChEMBL document CHEMBL1124867, “Synthesis and antiviral activity of monofluoro and difluoro analogues of pyrimidine deoxyribonucleosides against human immunodeficiency virus (HIV-1)” (J Med Chem, 1990)
